HCV core dimer = inhibitors of HCV core protein dimerization, primary screen, biochemical, TR-FRET, high-throughput; TR-FRET GST/Flag-core106 dimerization, 1536-well; inhibition, % at 5 µM; 0.33% of 300,000 active;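 active means inhibition above the mean of all tested compounds plus 3 SD, set per screening campaign, cut at about 45% in these data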
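System – GST-tagged and Flag-tagged HCV core protein residues 1-106 · Repeats – one well for each compound · Technique – TR-FRET 671 and 617 nm emission · Doses – one concentration, 5 µM, in 0.5% DMSO · Times – 4 h, 22.5 °C incubation · Also added – Eu donor and XL665 acceptor anti-tag antibodies · Measure – percent inhibition of core106 dimerization signal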
TDP2 inh = human TDP2 enzyme inhibitors, primary screen, biochemical, epi absorbance, recombinant enzyme | inhibition, % at 12.8 µM | Tyrosyl-DNA phosphodiesterase 2 (Homo sapiens), O95551 | 0.34% of 370,000 active | T5PNP hydrolysis, p-nitrophenol absorbance 415 nm;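 active means inhibition above the mean of all tested compounds plus 3 SD, set per campaign, cut at about 25% in these data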;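 further: 0% = DMSO with enzyme and 100% = buffer with substrate but no TDP2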
Target sequence (O95551 whole entry, looked up): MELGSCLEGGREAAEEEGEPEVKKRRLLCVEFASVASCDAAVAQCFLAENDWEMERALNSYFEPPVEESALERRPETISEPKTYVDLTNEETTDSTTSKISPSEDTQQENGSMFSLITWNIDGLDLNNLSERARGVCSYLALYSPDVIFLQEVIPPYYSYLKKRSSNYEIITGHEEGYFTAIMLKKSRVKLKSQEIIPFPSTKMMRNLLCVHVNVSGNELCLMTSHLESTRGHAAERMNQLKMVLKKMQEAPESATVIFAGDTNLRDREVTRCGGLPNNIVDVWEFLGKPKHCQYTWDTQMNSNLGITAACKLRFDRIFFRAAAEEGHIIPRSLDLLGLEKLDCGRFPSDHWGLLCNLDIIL
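Evaluation: % inhibition relative to enzyme-containing and enzyme-free wells. Material: recombinant human TDP2. Benchmarks: enzyme-free and DMSO wells. Timing: enzyme reaction with compound for 2 h at 37 °C. Compound dosing: 12.8 µM only. Measured by: p-Nitrophenol epi absorbance. Reagent: T5PNP substrate at 5 mM, a TopII-DNA adduct mimic. Replication: single well per compound.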
UHRF1 MBD2 ctr = UHRF1 methylated DNA binding inhibitors, primary screen, counter-screen for MBD2 inhibitor project, biochemical, TR-FRET, human UHRF1, single concentration | E3 ubiquitin-protein ligase UHRF1 (Homo sapiens), Q96T88 | UHRF1 binding to methylated oligo | inhibition, % at 4.4 µM | 0.75% of 370,000 active;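 further: UHRF1 SRA domain binding a hemimethylated CpG hairpin DNA probe; 0% = median of test compound wells and 100% = reference inhibitor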
MBD2 DNA inh = inhibitors of MBD2 binding to methylated DNA, primary screen, biochemical, TR-FRET, DNA-binding domain, human | Methyl-CpG-binding domain protein 2 (Homo sapiens), Q9UBB5 | MBD2 binding to methylated oligonucleotide | inhibition, % at 4.4 µM | 0.31% of 370,000 active | AID 686964, 2013; in the data active means inhibition above about 13%
Target sequence (Q9UBB5 whole entry, looked up, the tested form may be a part): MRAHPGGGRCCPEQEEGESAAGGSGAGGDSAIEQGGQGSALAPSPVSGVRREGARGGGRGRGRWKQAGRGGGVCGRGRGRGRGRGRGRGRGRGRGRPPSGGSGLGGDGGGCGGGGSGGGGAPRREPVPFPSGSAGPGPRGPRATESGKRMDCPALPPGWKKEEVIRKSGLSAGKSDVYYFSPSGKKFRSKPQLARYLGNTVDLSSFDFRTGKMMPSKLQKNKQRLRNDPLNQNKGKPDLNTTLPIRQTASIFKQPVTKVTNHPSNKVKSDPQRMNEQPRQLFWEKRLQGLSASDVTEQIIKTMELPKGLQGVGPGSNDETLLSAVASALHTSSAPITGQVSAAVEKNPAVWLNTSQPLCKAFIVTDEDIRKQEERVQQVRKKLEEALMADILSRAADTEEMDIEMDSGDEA
LEDGF integ inh = blockers of LEDGF/p75-dependent integrase strand transfer – biochemical, TR-FRET, high throughput, primary screen; HIV-1 integrase (with human LEDGF/p75); TR-FRET IN-LEDGF/p75 DNA integration, Eu/Cy5; 0.64% of 370,000 active; inhibition, % at 3.7 µM; AID 743269, 2014;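 active means inhibition above the screen-wide mean plus 3 SD, cut at about 13% in these data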;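 further: signal is the Cy5 over europium emission ratio at 671 and 618 nm; 0% = plate median of compound wells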
UHRF1 DNA bind = UHRF1 methylated DNA binding inhibitors, counter-screen for MBD2 inhibitor project, biochemical, TR-FRET, human UHRF1; inhibition, % at 4.4 µM; UHRF1 binding to methylated oligonucleotide; AID 720530, 2013; shares compounds with MBD2 DNA inh; 25% of 1,000 active;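 further: UHRF1 SRA domain binding a labeled hemimethylated CpG hairpin DNA; 0% = vehicle only and 100% = reference inhibitor with vehicle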
MBD2 DBD conf = inhibitors of MBD2 binding to methylated DNA, confirmation, biochemical, TR-FRET, DNA-binding domain, human. shares compounds with MBD2 DNA inh. TR-FRET MBD2-DBD binding to methylated oligonucleotide. inhibition, % at 4.4 µM. 26% of 1,000 active. AID 720531, 2013; in the data active means inhibition above about 14%
An asterisk follows results filed as active; . = not tested or not shown. Sampled rows, rich in hits. Any-hit rate of the full collection: about 1.8%. Unless noted, no stated cut-off is given here; in the data, active means inhibition above about 21%; inactive means the rest.

SMILES | HCV core dimer | TDP2 inh | UHRF1 MBD2 ctr | MBD2 DNA inh | LEDGF integ inh | UHRF1 DNA bind | MBD2 DBD conf
C[C@@H](/C=C/C(=O)OC(C)(C)C)Sc1ccc(C(C)(C)C)cc1 | . | -2.2 | -3.0 | 18.4* | 2.5 | 8.4 | 2.5
NC(=O)CSc1nc2ccccc2c(=O)n1Cc1ccccc1 | -0.4 | 1.6 | 1.6 | 0.3 | 6.2 | . | .
COC(=O)c1ccc(C(=O)OC)c(NC(=O)Cc2cccs2)c1 | . | -5.6 | 20.0 | 16.2* | 1.3 | 21.6* | 15.4*
CC(=O)OC[C@@H]1CN(Cc2ccccc2)C[C@H](n2ccc3c(N)ncnc32)O1 | . | -3.3 | 1.2 | 35.8* | -0.2 | 10.6 | 2.4
Cc1c(NC(=O)C2CCCN(S(=O)(=O)c3cccc4ccccc34)C2)c(=O)n(-c2ccccc2)n1C (configuration not stated) | . | 0.3 | -3.1 | -7.4 | 6.1 | . | .
O=C1N(CCCO)CCC12CCCCC2 | . | 7.8 | -0.1 | 4.4 | -4.2 | . | .
O=C1c2ccccc2C2Cc3nnccc3CN12 (configuration not stated) | . | -15.4 | -1.6 | -4.8 | 7.5 | . | .
O=C(NCc1ccc2c(c1)OCO2)C1CCC(CNS(=O)(=O)c2ccc(Cl)cc2)CC1 (configuration not stated) | 6.0 | 12.2 | -2.3 | 20.3* | -1.0 | 7.5 | 3.2
Cc1cc(C)c2nc3nc(C)c(C)cc3c(N)c2c1 | . | 2.9 | 25.5* | 21.5* | -0.8 | 41.4* | 37.6*
Cc1[nH]n(-c2ccccc2)c(=O)c1Sc1ccc(Cl)cc1 | 6.7 | 10.1 | -5.3 | -1.8 | -1.0 | . | .
CCOc1ccc(CCNC(=O)C2CC(=O)N(CCc3ccccc3)C2)cc1OCC (configuration not stated) | -2.0 | 9.5 | -0.3 | -1.6 | 2.5 | . | .
O=c1[nH]cnc2c1ncn2[C@H]1CC[C@@H](CO)O1 | 2.9 | -2.1 | 22.7* | 38.0* | 2.8 | 6.6 | 2.4
O=C(COC(=O)c1c2c(nc3ccccc13)/C(=C/c1ccco1)CC2)NC1CCCC1 | . | -0.2 | 45.0* | 14.3* | 39.4* | 43.3* | 31.9*
CCCOCc1ccc(O)c2ncccc12 | 1.7 | 7.4 | -1.0 | 19.3* | -2.4 | 0.2 | 2.4
C=C(C)C(=O)Nc1cccc(C2=NOC3(C2)C[C@@H](C(N)=O)N(C(=O)c2cc([N+](=O)[O-])cc([N+](=O)[O-])c2C)C3)c1 (some centres not stated) | -45.7 | -7.7 | 33.6* | 17.9* | 9.2 | 24.1* | 12.4
CCN(CC)CCNC(=O)C1c2cc(OC)c(OC)cc2C(=O)N(C)C1c1cccs1 (configuration not stated) | 1.0 | -11.8 | 0.2 | 42.3* | -3.5 | 3.3 | 1.1
COc1ccc(C(CCNCc2ccc(N(C)C)cc2)c2ccccc2)cc1 (configuration not stated) | 2.1 | -2.4 | 0.3 | 1.3 | -2.8 | . | .
CCOC(=O)C1(Cc2ccccc2C)CCCN(C(=O)c2sccc2C)C1 (configuration not stated) | 2.6 | 3.8 | -2.4 | -5.6 | 2.6 | . | .
COc1ccc(-c2sc3ccccc3c2-c2ccc(O)cc2)cc1 | . | -0.8 | -1.6 | 3.3 | 0.9 | . | .
O=C(CSc1nc2[nH]c(=O)cc(O)c2s1)Nc1nccs1 | . | 2.1 | 5.6 | -1.9 | -3.5 | . | .
CC1CCCN(CCCNC(=O)c2ccc3c(c2)N(Cc2ccc(F)cc2)C(=O)c2ccccc2S3=O)C1 (configuration not stated) | 1.9 | 4.0 | -0.8 | 17.4* | 0.1 | 7.3 | 3.1
C[C@@H]1C=CCCO[C@]12C(=O)Nc1ccccc12 | . | 1.3 | -1.3 | 4.5 | -0.1 | . | .
CC(C)(C)c1ccc(-c2nnc(SCC3CCCCO3)n2-c2ccc(Cl)cc2)cc1 (configuration not stated) | . | 13.3 | -2.7 | -4.8 | 2.1 | . | .
Nc1c2ccccc2nc2ccccc12 | 5.8 | 9.0 | 14.8 | 25.7* | 3.3 | 30.8* | 37.2*
COc1cccc(NC(=S)N2CCN(Cc3ccccc3)CC2)c1 | -5.1 | -2.3 | -5.5 | 17.2* | 8.4 | 4.2 | 1.6
SMILES | HCV core dimer | TDP2 inh | UHRF1 MBD2 ctr | MBD2 DNA inh | LEDGF integ inh | UHRF1 DNA bind | MBD2 DBD conf
Cc1cc(C=O)c(C)n1-c1cc(C(=O)O)cc(C(=O)O)c1 | -24.9 | -0.7 | 49.2* | 13.8* | 13.2 | 39.3* | 10.8
Cc1cccc(N2CC(C(=O)Nc3ccc(S(=O)(=O)N4CCCCC4)cc3)CC2=O)c1C (configuration not stated) | 18.3 | -8.4 | 1.1 | 4.8 | -3.3 | . | .
CCN(CC)S(=O)(=O)c1ccc(C(=O)NCc2nnc(SCC(=O)OC)n2C)cc1 | -2.5 | 8.7 | -0.2 | 20.6* | -0.5 | 2.6 | 3.9
COc1ccccc1NC(=S)NC1CCCC1 | 0.2 | 11.2 | 1.6 | 1.5 | -1.3 | . | .
N#Cc1ccc(OC[C@@H](O)CN2CCC(C(O)(c3ccccc3)c3ccccc3)CC2)cc1F | . | 1.6 | 1.6 | 3.3 | 0.7 | . | .
Clc1ccc2c(c1)-c1ccccc1C1=NCCN12 | . | 8.5 | -3.0 | 22.3* | -5.2 | 2.3 | 42.1*
Cc1cc(C(=O)COC(=O)c2cc(Cl)c(O)c(Cl)c2)c(C)n1C | . | 13.5 | 33.4* | 17.5* | 42.6* | 4.3 | 6.2
COC(=O)c1cc2nc(-c3ccccc3)cc(C)n2n1 | 37.9 | 3.5 | 1.9 | -2.5 | 3.1 | . | .
Cc1ccccc1NC(=O)c1ccc(CN2CCc3ccccc3C2)cc1 | 3.1 | -3.5 | 0.5 | 33.6* | 0.7 | 5.5 | 2.8
COc1ccc(NC(=O)CSc2nc3[nH]ncc3c(=O)n2-c2ccccc2OC)cc1OC | -8.8 | 5.6 | 26.0* | 16.6* | 3.4 | 5.2 | 1.6
CCc1c(C)sc2nc3c(C(=O)N4CCOCC4)cc(C(=O)c4cc(F)ccc4O)cn3c(=O)c12 | 3.7 | 10.6 | 0.4 | -0.3 | 2.1 | . | .
CC1(C)CC(=O)C=C(NCc2ccco2)C1 | -3.3 | 0.7 | 2.4 | 34.8* | -1.8 | 4.2 | 2.9
COc1ccccc1S(=O)(=O)N(C)C[C@H]1Oc2cc(C#CCC3CCCC3)ccc2S(=O)(=O)N([C@H](C)CO)C[C@H]1C | . | 1.3 | 22.2* | 13.5* | 5.0 | 10.4 | 8.8
COC(=O)CSc1nnc(-c2ccc(NS(=O)(=O)c3ccc(Cl)s3)cc2)o1 | . | 5.9 | 0.5 | -3.6 | -3.1 | . | .
